Experimental data reported in PubChem BioAssay AID588828 (Broad Institute, 2011).
Active and inactive are the calls of the source.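 Rule for the calls: active = compounds cutting labeled HDL uptake fluorescence whose fitted AC50 is within ten times their top tested dose; inconclusive = flat fit with 30 to 70% inhibition, or poor fit; inactive = the rest.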

target: Scavenger receptor class B member 1 (Mus musculus) (UniProt Q61009); assay: inhibitors of SR-BI-mediated DiI-HDL uptake, dose response, ldlA[mSR-BI] CHO cells, fluorescence, dry powder, set 6 (AID 588828); details: 3 h
In short: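 Test system: mSR-BI-overexpressing CHO ldlA cells / Measured by: bottom-read fluorescence, 550/595 nm / Doses: compound concentration series / Timing: overnight cell attachment, then 3 h compound and DiI-HDL exposure at 37 °C / Benchmarks: DMSO as neutral control, BLT-1 as positive control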

Chain of Scavenger receptor class B member 1 (Mus musculus) (Q61009 whole entry, looked up): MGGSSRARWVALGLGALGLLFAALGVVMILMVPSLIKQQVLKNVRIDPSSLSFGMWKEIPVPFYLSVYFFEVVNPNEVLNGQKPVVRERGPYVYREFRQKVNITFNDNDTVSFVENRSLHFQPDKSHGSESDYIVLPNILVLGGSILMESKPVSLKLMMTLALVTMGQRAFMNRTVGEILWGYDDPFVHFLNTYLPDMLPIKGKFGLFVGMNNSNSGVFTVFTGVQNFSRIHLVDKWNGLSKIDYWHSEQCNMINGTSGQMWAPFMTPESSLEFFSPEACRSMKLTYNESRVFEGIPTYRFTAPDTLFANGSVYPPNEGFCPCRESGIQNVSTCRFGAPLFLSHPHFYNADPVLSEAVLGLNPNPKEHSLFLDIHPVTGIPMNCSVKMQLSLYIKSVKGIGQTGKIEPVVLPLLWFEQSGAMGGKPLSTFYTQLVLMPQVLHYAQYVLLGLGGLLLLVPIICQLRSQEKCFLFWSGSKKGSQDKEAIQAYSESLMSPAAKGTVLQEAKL

| Compound | AC50 |
| --- | --- |
| COc1ccc(-c2cc(CC(=O)N(C3CCCCC3)C(C)C(=O)NC3CCCC3)no2)cc1OC (stereo unspecified) | 3.19 nM |
| C[C@H](C(=O)NC1CCCC1)N(C(=O)Cn1nnc(-c2ccc3c(c2)OCO3)n1)C1CCCCC1 | 1.22 nM |
| C[C@@H]1CN([C@@H](C)CO)C(=O)Cc2cc(NC(=O)Nc3ccc(C(F)(F)F)cc3)ccc2O[C@@H]1CN(C)S(=O)(=O)c1ccc(Cl)cc1 | > 22000 nM (inactive) |
| CCNC(=O)N1CCc2cc(-c3csc(NC(=O)c4cc(OC)cc(OC)c4)n3)ccc21 | 0.927 nM |
| CCC(=O)N1CCc2cc(-c3csc(NC(=O)c4ccc(F)c(OC)c4)n3)ccc21 | 287 nM |
| COc1cc(OC)cc(C(=O)Nc2nc(-c3ccc4c(c3)CCN4C(=O)OC(C)(C)C)cs2)c1 | 6.89 nM |
| CCC(=O)N1CC(C)(C)c2cc(-c3csc(NC(=O)c4cc(OC)cc(OC)c4)n3)ccc21 | 14.2 nM |
| Cc1ccc2oc(-c3cccc(NC(=O)c4cc(-n5cnnc5)ccc4Cl)c3)nc2c1 | 568 nM |

Other lines, results leading:

| AC50 | Compound |
| --- | --- |
| 614 nM | CC(=O)N1CCc2cc(-c3nc(NC(=O)c4cccc(OC(F)(F)F)c4)sc3C)ccc21 |
| 3.66 nM | COCC(=O)N1CCc2cc(-c3csc(NC(=O)c4cc(OC)cc(OC)c4)n3)ccc21 |
| 6.3 nM | COc1cc(OC)cc(C(=O)Nc2nc(-c3ccc4c(c3)CCN4C(=O)CN(C)C)cs2)c1 |
| 92.6 nM | CCC(=O)N1CCc2cc(-c3csc(NC(=O)c4cccc(OC)c4)n3)ccc21 |
| 18.7 nM | CCCCCCC1CCC/C1=N\NC(N)=S (stereo unspecified) |
| 43.8 nM | C[C@@H]1CN([C@H](C)CO)C(=O)c2cc(NC(=O)Cc3cn(C)c4ccccc34)ccc2O[C@H]1CN(C)S(=O)(=O)c1ccc(Cl)cc1 |

same assay, conditions: 3 h, at 35 µM (top of the series)

| activity change, negative = inhibition | Compound |
| --- | --- |
| inactive | COc1c(NC(=O)C(=O)c2ccc(OCCN3CCOCC3)c3ccccc23)cc(C(C)(C)C)cc1NS(C)(=O)=O |
| inactive | CC(C)(Sc1cc(C(C)(C)C)c(O)c(C(C)(C)C)c1)Sc1cc(C(C)(C)C)c(O)c(C(C)(C)C)c1 |
